Experimental data from ChEMBL document CHEMBL5712070, “Discovery of a chemical probe for the L3MBTL3 methyllysine reader domain” (Nat Chem Biol, 2013).
Activity calls are given as the source filed them. No cut-off for these calls is given here.

How the values were obtained:
[1] = target: Receptor-type tyrosine-protein kinase FLT3 (Homo sapiens) (UniProt P36888); test: Inhibition of FLT3 (unknown origin) at 10 uM relative to control
[2] = target: T1, Lethal(3)malignant brain tumor-like protein 3 (Homo sapiens, UniProt Q96JM7); test: Binding affinity to GFP-tagged full length L3MBTL3 (unknown origin) assessed as diffusion coefficient at 0.01 uM (reference value: 0.037549815 um2/s)
T1 sequence (Q96JM7 whole entry): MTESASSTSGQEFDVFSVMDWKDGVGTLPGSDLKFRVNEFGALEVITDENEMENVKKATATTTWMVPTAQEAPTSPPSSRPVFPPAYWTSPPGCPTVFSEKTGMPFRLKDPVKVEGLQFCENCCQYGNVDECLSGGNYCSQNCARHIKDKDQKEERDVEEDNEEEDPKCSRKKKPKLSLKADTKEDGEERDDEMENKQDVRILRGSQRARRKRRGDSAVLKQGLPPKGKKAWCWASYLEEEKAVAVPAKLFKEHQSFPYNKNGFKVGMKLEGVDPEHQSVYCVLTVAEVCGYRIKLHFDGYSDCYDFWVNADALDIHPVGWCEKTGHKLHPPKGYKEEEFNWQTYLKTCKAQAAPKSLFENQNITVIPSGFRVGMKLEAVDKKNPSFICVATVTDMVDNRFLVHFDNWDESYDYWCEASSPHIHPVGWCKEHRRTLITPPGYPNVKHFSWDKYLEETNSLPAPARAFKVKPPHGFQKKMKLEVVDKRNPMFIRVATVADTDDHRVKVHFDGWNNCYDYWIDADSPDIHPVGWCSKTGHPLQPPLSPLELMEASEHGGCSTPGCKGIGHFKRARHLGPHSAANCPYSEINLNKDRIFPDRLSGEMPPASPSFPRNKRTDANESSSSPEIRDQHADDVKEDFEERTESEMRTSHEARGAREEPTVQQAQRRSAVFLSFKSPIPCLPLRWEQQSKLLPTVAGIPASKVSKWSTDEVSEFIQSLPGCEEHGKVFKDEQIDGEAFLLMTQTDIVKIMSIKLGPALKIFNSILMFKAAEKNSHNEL

[3] = target: Muscarinic acetylcholine receptor M5 (Homo sapiens, UniProt P08912); test: Inhibition of M5 receptor (unknown origin) by radioligand binding assay
[4] = Stability in HEK293T/17 cells assessed as compound degradation after 72 hrs in presence of in cell media; assay type: ADME, cell-based; conditions: human, hek293t/17, 72 h
Summary of the method: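 Compound incubated in cell medium with or without HEK293 cells for 72 hours, then examined for degradation products.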

[5] = target: T1, Lethal(3)malignant brain tumor-like protein 3; test: Binding affinity to GFP-3MBT tagged L3MBTL3 (unknown origin) assessed as diffusion coefficient at 0.05 uM (reference value: 0.1272 um2/s)
[6] = target: MBT domain-containing protein 1 (Homo sapiens, UniProt Q05BQ5); test: Inhibition of MBT domain containing MBTD1 (unknown origin) using H4K20me2 peptide by Alpha-Screen methylated histone peptide competition assay
[7] = target: Muscarinic acetylcholine receptor M2 (Homo sapiens, UniProt P08172); test: Antagonist activity at human M2 receptor assessed as reduction in acetylcholine-induced response by Schild analysis; assay type: functional; conditions: read-out: pA2 (converted)
[8] = target: Muscarinic acetylcholine receptor M2 (Homo sapiens) (UniProt P08172); test: Agonist activity at human M2 receptor; assay type: functional
[9] = target: PHD finger protein 20-like protein 1 (Homo sapiens, UniProt A8MW92); test: Binding affinity to tudor domain containing PHF20L1 (unknown origin) by ITC assay
[10] = target: T1, Lethal(3)malignant brain tumor-like protein 3; test: Binding affinity to GFP-3MBT tagged L3MBTL3 (unknown origin) assessed as diffusion coefficient at 1 uM (reference value: 0.1272 um2/s)
[11] = target: Lethal(3)malignant brain tumor-like protein 4 (Homo sapiens, UniProt Q8NA19); test: Inhibition of MBT domain containing L3MBTL4 (unknown origin) using H4K20me2 peptide by Alpha-Screen methylated histone peptide competition assay
Chain of Lethal(3)malignant brain tumor-like protein 4 (Q8NA19 whole entry, the tested form may be a part): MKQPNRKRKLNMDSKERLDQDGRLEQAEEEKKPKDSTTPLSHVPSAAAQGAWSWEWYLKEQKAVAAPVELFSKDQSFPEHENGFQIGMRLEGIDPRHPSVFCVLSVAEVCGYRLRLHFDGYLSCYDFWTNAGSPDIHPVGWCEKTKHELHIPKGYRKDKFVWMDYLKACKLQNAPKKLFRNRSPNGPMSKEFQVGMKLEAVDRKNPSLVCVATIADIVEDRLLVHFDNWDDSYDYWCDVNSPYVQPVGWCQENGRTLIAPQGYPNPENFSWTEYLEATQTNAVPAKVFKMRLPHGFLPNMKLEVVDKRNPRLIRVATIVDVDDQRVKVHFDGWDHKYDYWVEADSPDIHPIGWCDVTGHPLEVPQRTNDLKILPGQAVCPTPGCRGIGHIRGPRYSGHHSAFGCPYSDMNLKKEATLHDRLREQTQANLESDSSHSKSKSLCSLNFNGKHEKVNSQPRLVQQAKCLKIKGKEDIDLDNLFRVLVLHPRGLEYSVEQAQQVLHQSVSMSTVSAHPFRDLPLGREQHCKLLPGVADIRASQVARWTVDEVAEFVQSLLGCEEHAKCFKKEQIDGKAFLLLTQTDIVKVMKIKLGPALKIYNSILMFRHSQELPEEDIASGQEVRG

Chain of Muscarinic acetylcholine receptor M2 (P08172 whole entry): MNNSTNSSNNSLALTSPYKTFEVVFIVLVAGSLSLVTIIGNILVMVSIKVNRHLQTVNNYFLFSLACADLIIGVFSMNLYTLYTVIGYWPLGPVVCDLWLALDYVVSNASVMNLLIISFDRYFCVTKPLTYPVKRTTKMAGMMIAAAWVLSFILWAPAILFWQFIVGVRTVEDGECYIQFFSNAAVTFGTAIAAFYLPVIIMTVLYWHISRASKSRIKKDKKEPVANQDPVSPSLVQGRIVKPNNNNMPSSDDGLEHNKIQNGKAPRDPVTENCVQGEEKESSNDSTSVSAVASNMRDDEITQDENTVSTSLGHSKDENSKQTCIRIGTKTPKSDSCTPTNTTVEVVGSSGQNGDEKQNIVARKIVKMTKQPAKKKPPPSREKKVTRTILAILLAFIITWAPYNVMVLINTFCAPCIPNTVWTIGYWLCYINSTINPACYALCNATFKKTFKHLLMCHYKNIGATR
Chain of Muscarinic acetylcholine receptor M2 (Homo sapiens) (P08172 whole entry, the tested form may be a part): as the sequence (P08172 whole entry) above
Chain of Muscarinic acetylcholine receptor M5 (P08912 whole entry): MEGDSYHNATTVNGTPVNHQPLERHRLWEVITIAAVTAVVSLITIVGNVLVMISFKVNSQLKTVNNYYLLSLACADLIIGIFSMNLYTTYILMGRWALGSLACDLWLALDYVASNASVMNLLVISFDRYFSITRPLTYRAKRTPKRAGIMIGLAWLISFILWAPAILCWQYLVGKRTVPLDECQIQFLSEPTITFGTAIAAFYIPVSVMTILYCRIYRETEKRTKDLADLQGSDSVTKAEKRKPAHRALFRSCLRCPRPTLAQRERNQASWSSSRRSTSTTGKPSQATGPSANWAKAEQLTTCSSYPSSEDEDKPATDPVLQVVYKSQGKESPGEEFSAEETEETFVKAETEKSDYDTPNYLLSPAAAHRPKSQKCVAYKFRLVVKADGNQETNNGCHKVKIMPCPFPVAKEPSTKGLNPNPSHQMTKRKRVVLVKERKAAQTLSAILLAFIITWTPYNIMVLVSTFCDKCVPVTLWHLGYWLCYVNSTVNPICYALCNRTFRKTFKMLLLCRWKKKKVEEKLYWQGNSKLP
Chain of PHD finger protein 20-like protein 1 (A8MW92 whole entry, the tested form may be a part): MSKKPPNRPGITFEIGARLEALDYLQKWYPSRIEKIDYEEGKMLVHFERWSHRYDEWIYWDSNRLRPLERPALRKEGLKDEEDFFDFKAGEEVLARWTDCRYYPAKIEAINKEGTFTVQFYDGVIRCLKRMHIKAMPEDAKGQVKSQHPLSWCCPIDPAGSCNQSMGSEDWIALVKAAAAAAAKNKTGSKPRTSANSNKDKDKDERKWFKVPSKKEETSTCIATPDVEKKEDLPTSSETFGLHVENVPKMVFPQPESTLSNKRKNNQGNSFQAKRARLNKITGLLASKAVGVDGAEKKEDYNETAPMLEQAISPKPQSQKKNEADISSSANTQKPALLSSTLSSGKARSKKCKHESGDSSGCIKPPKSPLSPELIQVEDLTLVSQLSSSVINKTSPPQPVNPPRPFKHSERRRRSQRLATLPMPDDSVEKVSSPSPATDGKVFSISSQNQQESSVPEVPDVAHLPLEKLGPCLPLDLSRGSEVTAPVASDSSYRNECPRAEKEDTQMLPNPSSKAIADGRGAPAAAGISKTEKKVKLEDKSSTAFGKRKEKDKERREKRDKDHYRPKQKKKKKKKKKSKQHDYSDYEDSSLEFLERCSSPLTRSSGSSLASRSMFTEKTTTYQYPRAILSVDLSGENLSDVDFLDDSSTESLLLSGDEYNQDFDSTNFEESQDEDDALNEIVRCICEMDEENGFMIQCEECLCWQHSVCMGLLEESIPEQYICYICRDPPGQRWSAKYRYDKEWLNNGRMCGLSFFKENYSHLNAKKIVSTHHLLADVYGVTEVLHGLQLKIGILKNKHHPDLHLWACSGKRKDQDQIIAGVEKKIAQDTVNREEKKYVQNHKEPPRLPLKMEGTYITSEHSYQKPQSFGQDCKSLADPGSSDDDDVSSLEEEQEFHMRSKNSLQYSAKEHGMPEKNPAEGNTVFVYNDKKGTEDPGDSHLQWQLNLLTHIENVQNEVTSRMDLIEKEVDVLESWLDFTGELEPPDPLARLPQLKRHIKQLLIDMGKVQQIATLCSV
Chain of MBT domain-containing protein 1 (Q05BQ5 whole entry, the tested form may be a part): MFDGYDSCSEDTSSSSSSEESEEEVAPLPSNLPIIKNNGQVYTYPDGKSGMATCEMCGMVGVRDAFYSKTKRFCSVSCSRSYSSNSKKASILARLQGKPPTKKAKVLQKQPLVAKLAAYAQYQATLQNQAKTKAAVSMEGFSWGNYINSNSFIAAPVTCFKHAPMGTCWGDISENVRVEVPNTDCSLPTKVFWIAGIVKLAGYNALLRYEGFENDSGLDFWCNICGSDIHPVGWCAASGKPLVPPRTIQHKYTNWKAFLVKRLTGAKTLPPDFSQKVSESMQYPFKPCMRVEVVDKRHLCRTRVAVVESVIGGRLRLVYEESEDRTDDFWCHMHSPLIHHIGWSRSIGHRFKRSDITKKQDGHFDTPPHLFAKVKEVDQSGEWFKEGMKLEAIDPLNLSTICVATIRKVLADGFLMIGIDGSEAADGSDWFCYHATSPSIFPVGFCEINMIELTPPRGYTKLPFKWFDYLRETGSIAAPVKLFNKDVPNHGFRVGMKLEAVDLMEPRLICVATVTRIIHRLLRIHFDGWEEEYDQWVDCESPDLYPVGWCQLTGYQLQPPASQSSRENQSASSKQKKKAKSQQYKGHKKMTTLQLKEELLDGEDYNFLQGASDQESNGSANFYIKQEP
Chain of Receptor-type tyrosine-protein kinase FLT3 (Homo sapiens) (P36888 whole entry, the tested form may be a part): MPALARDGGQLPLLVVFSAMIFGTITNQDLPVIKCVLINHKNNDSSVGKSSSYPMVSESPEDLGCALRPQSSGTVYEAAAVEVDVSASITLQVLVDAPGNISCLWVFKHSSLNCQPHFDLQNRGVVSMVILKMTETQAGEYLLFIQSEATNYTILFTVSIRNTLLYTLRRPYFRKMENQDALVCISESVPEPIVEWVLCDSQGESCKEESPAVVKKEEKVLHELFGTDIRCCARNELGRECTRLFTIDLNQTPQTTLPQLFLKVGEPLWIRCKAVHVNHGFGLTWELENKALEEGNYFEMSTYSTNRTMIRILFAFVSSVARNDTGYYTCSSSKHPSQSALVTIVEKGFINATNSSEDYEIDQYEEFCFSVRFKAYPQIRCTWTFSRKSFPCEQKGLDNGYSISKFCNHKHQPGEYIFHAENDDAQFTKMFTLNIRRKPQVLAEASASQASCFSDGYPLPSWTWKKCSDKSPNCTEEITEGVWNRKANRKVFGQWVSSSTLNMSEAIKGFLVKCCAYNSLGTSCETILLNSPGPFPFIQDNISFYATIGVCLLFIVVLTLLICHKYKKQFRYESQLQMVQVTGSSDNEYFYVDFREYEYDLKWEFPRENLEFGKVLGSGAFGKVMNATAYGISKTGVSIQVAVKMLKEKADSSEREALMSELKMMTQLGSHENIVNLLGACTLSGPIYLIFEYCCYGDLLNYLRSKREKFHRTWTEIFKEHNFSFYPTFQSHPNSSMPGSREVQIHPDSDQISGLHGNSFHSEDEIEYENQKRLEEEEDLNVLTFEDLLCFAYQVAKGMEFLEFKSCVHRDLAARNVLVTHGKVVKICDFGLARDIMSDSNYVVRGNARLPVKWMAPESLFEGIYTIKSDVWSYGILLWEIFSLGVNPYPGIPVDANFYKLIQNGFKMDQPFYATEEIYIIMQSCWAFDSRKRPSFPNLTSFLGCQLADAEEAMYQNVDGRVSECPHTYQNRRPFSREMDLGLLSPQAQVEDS

For O=C(c1ccc(C(=O)N2CCC(N3CCCC3)CC2)c(Nc2ccccc2)c1)N1CCC(N2CCCC2)CC1, which inhibition [1] is on record?
Its inhibition is 64%.

What about the Diffusion coefficient [2] of the same compound?
The Diffusion coefficient was 0.043 um2/s.

What about the Ki [3] of the same compound?
Its Ki is 4.3 µM.

What about the Stability [4] of the same compound?
Its Stability is “Stable”.

And the Diffusion coefficient [5]?
Its Diffusion coefficient is 0.156 um2/s.

What about the IC50 [6] of the same compound?
The IC50 was 6 µM.

What about the Kb [7] of the same compound?
Its Kb is 0.0245 µM.

And the Activity [8]?
The Activity was “inactive”.

What about the Kd [9] of the same compound?
Its Kd is greater than 13 µM.

And the Diffusion coefficient [10]?
Its Diffusion coefficient is 0.284 um2/s.

And the IC50 [11]?
Its IC50 is 11 µM.
